Compound activity (PubChem)
CHO parental Ca: counter-screen for OX1R antagonists: effect in parental CHO cells. AID 463079. parental CHO-K1, ATP-induced calcium, Fluo-8 fluorescence. 330,000 compounds, 0.63% hits. inhibition, % at 5.6 µM;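 active means inhibition above that plate's mean sample inhibition plus 3 SD, cut at about 26% in these data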;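 further: 0% = ATP-challenged DMSO wells and 100% = DMSO wells without ATP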
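Test system: untransfected parental CHO cell line; also added: ATP stimulus; dosing: 5.6 µM, single dose; signal: calcium-sensitive Fluo-8 fluorescence; measure: percent inhibition of ATP-evoked calcium rise, normalized to controls; benchmarks: low control ATP plus DMSO, high control DMSO only; replication: one well per compound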
CHO-K1 Ca ag: M1 agonist counterscreen hit in parental CHO-K1 cells. Fluo-8 calcium fluorescence; scaled to maximal ATP response, vehicle zero. activation, % at 3 µM. 360,000 compounds, 0.48% hits. AID 602248; in the data active means activation above about 15%;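 further: untransfected CHO-K1 host cells lacking M1 receptor as counterscreen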
OX1R antag-1: antagonists of human orexin 1 receptor (OX1R); O43613; OX1R-expressing cells, FRET antagonist read-out; inhibition, % at 6.6 µM; 330,000 compounds, 1.8% hits; in the data active means inhibition mostly above about 38%, no sharp cut-off; inactive means mostly below about 40%;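 further: 0% = agonist challenge alone and 100% = reference antagonist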
Target sequence (O43613 whole entry, looked up): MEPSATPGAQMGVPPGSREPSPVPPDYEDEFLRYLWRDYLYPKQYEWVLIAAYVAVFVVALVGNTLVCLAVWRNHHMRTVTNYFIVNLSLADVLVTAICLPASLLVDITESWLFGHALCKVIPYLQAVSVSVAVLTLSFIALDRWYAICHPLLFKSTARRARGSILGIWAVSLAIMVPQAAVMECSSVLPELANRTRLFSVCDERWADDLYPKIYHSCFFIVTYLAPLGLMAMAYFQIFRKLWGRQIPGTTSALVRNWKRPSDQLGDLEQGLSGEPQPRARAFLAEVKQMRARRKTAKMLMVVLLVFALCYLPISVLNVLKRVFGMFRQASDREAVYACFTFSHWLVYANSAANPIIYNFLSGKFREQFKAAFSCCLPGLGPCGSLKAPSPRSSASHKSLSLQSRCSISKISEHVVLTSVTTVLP
OX1R antag-2: antagonists of human orexin 1 receptor; O43613; CHO/OX1R cells, Fluo-8 calcium fluorescence, orexin A; inhibition, % at 5 µM; 330,000 compounds, 0.43% hits; AID 434989;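 active means inhibition above its plate's threshold, mean inhibition of all tested compounds on the plate plus 3 SD, cut at about 37% in these data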;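 further: 0% = orexin A challenge wells and 100% = SB-334867-A antagonist wells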
CHO-K1 Ca antag: counter-screen for M1 antagonists: effect in parental CHO-K1 cells; 360,000 compounds, 0.6% hits; ATP-induced calcium, Fluo-8 fluorescence; AID 602250; inhibition, % at 3 µM;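 active means inhibition above a per-plate cutoff, the plate's mean sample inhibition plus 3 SD, cut at about 24% in these data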;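 further: 0% = DMSO plus EC80 ATP and 100% = DMSO alone without ATP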
M1 PAM parental: M1 PAM counterscreen hit in parental CHO-K1 cells | ATP EC20, Fluo-8 calcium fluorescence; 0% at ATP EC20, 100% at ATP max | activation, % at 3 µM | 360,000 compounds, 0.02% hits;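 active means activation above the run cutoff, the mean activation of all test compounds plus 3 SD, cut at about 40% in these data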;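 further: peak over basal fluorescence ratio in a 140 s read after ATP addition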
* marks the source's active call; other numbers are inactive results; / = no result shown. Shown are actives, neighbours in structure and some others; about 2.9% of the full set was active somewhere.

SMILES	CHO parental Ca	CHO-K1 Ca ag	OX1R antag-1	OX1R antag-2	CHO-K1 Ca antag	M1 PAM parental
CCOC(=O)c1oc2c(C)c(O)ccc2c(=O)c1-c1nncn1-c1ccccc1	9	0	21	1	31*	-6
CCCCCCOC(=O)C[N+](C)(C)CCOC1CC2CCC1(C)C2(C)C (stereo not drawn)	8	0	16	9	-2	3
Cc1ccc(S(=O)(=O)Nc2cc(C(C(=O)OC(C)C)C(=O)C(F)(F)F)c(O)c3ccccc23)c(C)c1 (stereo not drawn)	31*	1	114*	51*	-7	8
N=c1c(C(=O)NCC2CCCO2)cc2c(=O)n3ccccc3nc2n1Cc1ccccc1 (stereo not drawn)	-18	-1	51*	-3	12	0
O=C(CCCc1nc(-c2ccccc2)no1)Nc1cccnc1	-7	2	6	-11	-12	16
O=[n+]1cc(-c2ccccc2)n([O-])c2c1CCCCC2	-12	0	25	2	-6	12
COC(=O)CSc1nc(-c2cccs2)ccc1C#N	-21	2	68*	17	-7	19
COc1ccccc1NC(=O)Nc1nc(CC(=O)NCc2ccc(F)cc2)cs1	-8	7	25	-25	11	7
COc1ccc(CCN2CCCn3c2nc2c3c(=O)n(CC(N)=O)c(=O)n2C)cc1OC	/	2	/	/	-11	9
O=C(Nc1cccc(-c2nc3ccccc3s2)c1)C1=COCCO1	-25	3	75*	1	4	4
Cc1ccc(-c2csc(NCCn3c(-c4ccncc4)nc4ccccc43)n2)cc1	-30	7	60*	-10	-20	12
O=C(Nc1ccc(Cl)cc1)N1CCC(c2nc(-c3ccccc3Cl)no2)CC1	37*	6	45	32	10	6
CCN(C(=O)COC(=O)c1cccc(S(=O)(=O)NCc2ccccc2)c1)c1ccccc1	/	2	/	/	-1	7
COc1ccc(N2CCN(C(=O)c3c(-c4c(F)cccc4Cl)noc3C)CC2)cc1	-19	1	12	-6	-10	-2
COc1ccc(C(=O)N2CCCC(O)C2)cc1OC1CCN(C(C)C)CC1 (stereo not drawn)	/	1	/	/	-11	5
N/C(=N\OC(=O)c1cccc2ccccc12)c1cccnc1	-25	0	53*	-26	2	17
Cc1ccc(-c2csc(NC(=O)CSc3nc(C)cc(=O)[nH]3)n2)cc1	-1	/	4	5	/	/
CCOC(=O)c1oc2c(O)c(O)ccc2c(=O)c1-c1nncn1-c1ccccc1	-3	0	44	6	-6	-1
O=C(CCNS(=O)(=O)c1ccc2nsnc2c1)N1CCN(c2ccncc2)CC1	-8	0	51*	2	-16	10
CCN(CC)S(=O)(=O)c1ccc(N2CCN(c3ccccc3OC)CC2)c(N)c1	61*	12	38	6	17	-21
COC(=O)c1[nH]c2cccc(OC)c2c1NC(=O)CN(C)CC1OCCO1	-20	0	13	-21	24*	-7
CS(=O)(=O)Nc1ccc(C(=O)NCc2ccccn2)cc1	0	0	4	9	-8	14
CCn1c(SCC(=O)N(C)CC(=O)Nc2ccc(F)c(F)c2F)nnc1-c1ccco1	-13	1	20	-19	-8	20
CCCOc1ccc(Cc2c(O)nc(SC)[nH]c2=O)cc1	11	0	2	0	-11	19
COCC1CCCN(C(=O)c2cc(COc3ccc4ncccc4c3)on2)C1 (stereo not drawn)	54*	14	27	18	25*	-4
CC(CC(=O)O)Nc1ccccc1O (stereo not drawn)	-8	1	78	-4	-13	21
COc1ccccc1NC(=O)Cn1nnc(-c2ccccc2NS(=O)(=O)c2ccccc2)n1	18	9	33	15	28*	-6
Cn1c2ccccc2c2cc(C(=O)N3CCN(CCO)CC3)sc21	-4	0	1	-6	24*	-6
COc1ccc(C)cc1Nc1n[n+](-c2ccccc2)c(-c2c(Cl)cccc2Cl)s1	38*	/	44	2	/	/
